Measured values as given in ChEMBL document CHEMBL4477166, “18β-Glycyrrhetinic Acid Derivatives Possessing a Trihydroxylated A Ring Are Potent Gram-Positive Antibacterial Agents” (2016).
Values after ≈ are worked out from the molar mass of the structure shown. Active and inactive are the calls of the source. No cut-off for these calls is given here.

Tests used:
[1] = tested on: Staphylococcus aureus; assay: Antibacterial activity against methicillin-resistant Staphylococcus aureus by microdilution assay; format: functional
How it was run: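 Log-phase cells seeded at 1 × 10⁵ CFU/mL. Twofold serial dilutions made in broth with DMSO cosolvent, at most 1% v/v. Turbidity read at 620 nm before and after incubation with vigorous shaking. MIC is the lowest concentration with no apparent growth versus the medium-plus-vehicle control. Run in triplicate.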

[2] = tested on: Bacillus subtilis; assay: Antibacterial activity against Bacillus subtilis ATCC 6051 by microdilution assay; format: functional
How it was run: (§1)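 Turbidimetric broth microdilution. Log-phase cells were washed and resuspended in broth (LB at 37 °C for B. subtilis and S. aureus; oat bran broth at 28 °C for S. scabies) and seeded at 1 × 10⁵ CFU/mL. Twofold serial dilutions were made with DMSO ≤1% (v/v). A620 was read, then plates were incubated with vigorous shaking. MIC was the lowest concentration with no apparent growth versus vehicle-only medium without cells. Run in triplicate.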

[3] = tested on: Pseudomonas aeruginosa; assay: Antibacterial activity against Pseudomonas aeruginosa at 100 uM measured after 5 to 6 hrs by microdilution assay; format: functional, organism-based
[4] = tested on: Streptomyces scabiei; assay: Antibacterial activity against Streptomyces scabiei CGMCC4.7610246 by microdilution assay; format: functional; how it was run: as §1
[5] = tested on: Staphylococcus aureus; assay: Antibacterial activity against Staphylococcus aureus ATCC 25923 by microdilution assay; format: functional; how it was run: as §1
[6] = tested on: Pseudomonas aeruginosa; assay: Antibacterial activity against multi-drug resistant Pseudomonas aeruginosa at 100 uM measured after 5 to 6 hrs by microdilution assay; format: functional, organism-based
How it was run: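 Log-phase cells seeded at 1 × 10⁵ CFU/mL. Single-dose screen at 100 μM, with DMSO cosolvent at most 1% v/v. Growth measured turbidimetrically at 620 nm, before and after incubation with vigorous shaking.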

[7] = tested on: Escherichia coli; assay: Antibacterial activity against Escherichia coli at 100 uM measured after 5 to 6 hrs by microdilution assay; format: functional, organism-based

| Compound | MIC [1] | MIC [2] | Activity [3] | MIC [4] | MIC [5] | Activity [6] | Activity [7] |
| --- | --- | --- | --- | --- | --- | --- | --- |
| CC1(C)[C@@H](O)[C@@H](O)[C@H](O)[C@]2(C)[C@H]3CC=C4[C@@H]5C[C@@](C)(C(=O)OCc6ccc(Cl)cc6)CC[C@]5(C)CC[C@@]4(C)[C@]3(C)CC[C@@H]12 | > 50 µg/mL | > 50 µg/mL | inactive | > 50 µg/mL | > 50 µg/mL | inactive | inactive |
| CC1(C)[C@@H](O)[C@@H](O)[C@H](O)[C@]2(C)[C@H]3CC=C4[C@@H]5C[C@@](C)(C(=O)OCc6ccccc6)CC[C@]5(C)CC[C@@]4(C)[C@]3(C)CC[C@@H]12 | 8 µg/mL (≈ 13.8 µM) | > 36.9 µg/mL | inactive | > 36 µg/mL | > 36.9 µg/mL | inactive | inactive |
| CC1(C)[C@H](O)[C@@H]2O[C@@H]2[C@]2(C)[C@H]3C(=O)C=C4[C@@H]5C[C@@](C)(C(=O)OCc6ccccc6)CC[C@]5(C)CC[C@@]4(C)[C@]3(C)CC[C@@H]12 | > 32 µg/mL | > 36.7 µg/mL | inactive | 36.7 µg/mL (≈ 63.8 µM) | > 36.7 µg/mL | inactive | inactive |
| CCCOC(=O)[C@@]1(C)CC[C@]2(C)CC[C@]3(C)C(=CC[C@@H]4[C@@]5(C)[C@@H](O)[C@H](O)[C@H](O)C(C)(C)[C@@H]5CC[C@]43C)[C@@H]2C1 | 8 µg/mL (≈ 15.1 µM) | > 33.9 µg/mL | inactive | > 33.9 µg/mL | 8.4 µg/mL (≈ 15.8 µM) | inactive | inactive |
| CCCCOC(=O)[C@@]1(C)CC[C@]2(C)CC[C@]3(C)C(=CC[C@@H]4[C@@]5(C)[C@@H](O)[C@H](O)[C@H](O)C(C)(C)[C@@H]5CC[C@]43C)[C@@H]2C1 | > 32 µg/mL | > 34.8 µg/mL | inactive | 4.3 µg/mL (≈ 7.89 µM) | > 34.8 µg/mL | inactive | inactive |
| CC1(C)[C@@H](O)[C@@H](O)[C@H](O)[C@]2(C)[C@H]3C(=O)C=C4[C@@H]5C[C@@](C)(C(=O)OCc6ccc([N+](=O)[O-])cc6)CC[C@]5(C)CC[C@@]4(C)[C@]3(C)CC[C@@H]12 | > 50 µg/mL | > 50 µg/mL | inactive | > 50 µg/mL | > 50 µg/mL | inactive | inactive |
| CC1(C)C(=O)CC[C@]2(C)[C@H]3CC=C4[C@@H]5C[C@@](C)(C(=O)OCc6ccccc6)CC[C@]5(C)CC[C@@]4(C)[C@]3(C)CC[C@@H]12 | > 50 µg/mL | > 50 µg/mL | inactive | > 50 µg/mL | > 50 µg/mL | inactive | inactive |
| CCCCCCCCCCCCCCCOC(=O)[C@@]1(C)CC[C@]2(C)CC[C@]3(C)C(=CC(=O)[C@@H]4[C@@]5(C)[C@@H](O)[C@H](O)[C@H](O)C(C)(C)[C@@H]5CC[C@]43C)[C@@H]2C1 | > 50 µg/mL | > 50 µg/mL | inactive | > 50 µg/mL | > 50 µg/mL | inactive | inactive |
| CC1(C)[C@H](O)[C@@H]2O[C@@H]2[C@]2(C)[C@H]3CC=C4[C@@H]5C[C@@](C)(C(=O)OCc6ccccc6)CC[C@]5(C)CC[C@@]4(C)[C@]3(C)CC[C@@H]12 | > 50 µg/mL | > 50 µg/mL | inactive | > 50 µg/mL | > 50 µg/mL | inactive | inactive |
| CC1(C)C(=O)C=C[C@]2(C)[C@H]3CC=C4[C@@H]5C[C@@](C)(C(=O)OCc6ccccc6)CC[C@]5(C)CC[C@@]4(C)[C@]3(C)CC[C@@H]12 | > 32 µg/mL | > 34.6 µg/mL | inactive | 34.6 µg/mL (≈ 63.7 µM) | > 34.6 µg/mL | inactive | inactive |
| CC1(C)[C@@H](O)CC[C@]2(C)[C@H]3CC=C4[C@@H]5C[C@@](C)(C(=O)O)CC[C@]5(C)CC[C@@]4(C)[C@]3(C)CC[C@@H]12 | > 50 µg/mL | > 50 µg/mL | inactive | > 50 µg/mL | > 50 µg/mL | inactive | inactive |
| CCCCCCCCCCCCCCCOC(=O)[C@@]1(C)CC[C@]2(C)CC[C@]3(C)C(=CC[C@@H]4[C@@]5(C)[C@@H](O)[C@H](O)[C@H](O)C(C)(C)[C@@H]5CC[C@]43C)[C@@H]2C1 | > 50 µg/mL | > 50 µg/mL | inactive | > 50 µg/mL | > 50 µg/mL | inactive | inactive |
| CCCOC(=O)[C@@]1(C)CC[C@]2(C)CC[C@]3(C)C(=CC(=O)[C@@H]4[C@@]5(C)[C@@H](O)[C@H](O)[C@H](O)C(C)(C)[C@@H]5CC[C@]43C)[C@@H]2C1 | 2 µg/mL (≈ 3.67 µM) | > 34.8 µg/mL | inactive | 4.3 µg/mL (≈ 7.89 µM) | 4.3 µg/mL (≈ 7.89 µM) | inactive | inactive |
| CC1(C)C(=O)C=C[C@]2(C)[C@H]3C(=O)C=C4[C@@H]5C[C@@](C)(C(=O)OCc6ccccc6)CC[C@]5(C)CC[C@@]4(C)[C@]3(C)CC[C@@H]12 | > 50 µg/mL | > 50 µg/mL | inactive | > 50 µg/mL | > 50 µg/mL | inactive | inactive |
| COC(=O)[C@@]1(C)CC[C@]2(C)CC[C@]3(C)C(=CC(=O)[C@@H]4[C@@]5(C)[C@@H](O)[C@H](O)[C@H](O)C(C)(C)[C@@H]5CC[C@]43C)[C@@H]2C1 | > 50 µg/mL | > 50 µg/mL | inactive | > 50 µg/mL | > 50 µg/mL | inactive | inactive |
| CC1(C)[C@@H](O)[C@@H]2O[C@@H]2[C@]2(C)[C@H]3CC=C4[C@@H]5C[C@@](C)(C(=O)OCc6ccccc6)CC[C@]5(C)CC[C@@]4(C)[C@]3(C)CC[C@@H]12 | > 50 µg/mL | > 50 µg/mL | inactive | > 50 µg/mL | > 50 µg/mL | inactive | inactive |
| CC1(C)[C@@H](O)[C@@H](O)[C@H](O)[C@]2(C)[C@H]3CC=C4[C@@H]5C[C@@](C)(C(=O)OCc6ccc([N+](=O)[O-])cc6)CC[C@]5(C)CC[C@@]4(C)[C@]3(C)CC[C@@H]12 | > 50 µg/mL | > 50 µg/mL | inactive | > 50 µg/mL | > 50 µg/mL | inactive | inactive |
| CCCCCOC(=O)[C@@]1(C)CC[C@]2(C)CC[C@]3(C)C(=CC(=O)[C@@H]4[C@@]5(C)[C@@H](O)[C@H](O)[C@H](O)C(C)(C)[C@@H]5CC[C@]43C)[C@@H]2C1 | > 50 µg/mL | > 50 µg/mL | inactive | > 50 µg/mL | > 50 µg/mL | inactive | inactive |
| CC1(C)[C@@H](O)[C@@H](O)[C@H](O)[C@]2(C)[C@H]3C(=O)C=C4[C@@H]5C[C@@](C)(C(=O)O)CC[C@]5(C)CC[C@@]4(C)[C@]3(C)CC[C@@H]12 | > 50 µg/mL | > 50 µg/mL | inactive | > 50 µg/mL | > 50 µg/mL | inactive | inactive |
| CC1(C)[C@@H](O)[C@@H](O)[C@H](O)[C@]2(C)[C@H]3C(=O)C=C4[C@@H]5C[C@@](C)(C(=O)OCc6ccccc6Cl)CC[C@]5(C)CC[C@@]4(C)[C@]3(C)CC[C@@H]12 | > 50 µg/mL | > 50 µg/mL | inactive | > 50 µg/mL | > 50 µg/mL | inactive | inactive |
| CC1(C)[C@@H](O)CC[C@]2(C)[C@H]3C(=O)C=C4[C@@H]5C[C@@](C)(C(=O)OCc6ccccc6)CC[C@]5(C)CC[C@@]4(C)[C@]3(C)CC[C@@H]12 | > 50 µg/mL | > 50 µg/mL | inactive | > 50 µg/mL | > 50 µg/mL | inactive | inactive |
| CN[C@@H]1[C@H](O[C@H]2[C@H](O[C@H]3[C@H](O)[C@@H](O)[C@H](N=C(N)N)[C@@H](O)[C@@H]3N=C(N)N)O[C@@H](C)[C@]2(O)C=O)O[C@@H](CO)[C@H](O)[C@H]1O [STREPTOMYCIN] | – | 2.9 µg/mL (≈ 4.99 µM) | – | 5.8 µg/mL (≈ 9.97 µM) | – | – | – |
| CC1(C)[C@@H](O)[C@@H]2O[C@@H]2[C@]2(C)[C@H]3C(=O)C=C4[C@@H]5C[C@@](C)(C(=O)OCc6ccccc6)CC[C@]5(C)CC[C@@]4(C)[C@]3(C)CC[C@@H]12 | > 50 µg/mL | > 50 µg/mL | inactive | > 50 µg/mL | > 50 µg/mL | inactive | inactive |
| CC1(C)S[C@@H]2[C@H](NC(=O)[C@H](N)c3ccccc3)C(=O)N2[C@H]1C(=O)O [AMPICILLIN] | – | – | – | – | 1.4 µg/mL (≈ 4.01 µM) | – | – |
